Test system: 7TDI
Assay: Inhibition of IL6-dependent growth of 7TDI cells at 10 uM relative to madindoline A
Type: functional, Mus musculus
Method in brief: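 IL-6-dependent 7TDI cell line; growth inhibition measured with each analogue present at 10 μM. Values expressed against the natural compound.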

SMILES | Activity
CC1=C(C)C(=O)C(C)(CN2c3ccccc3[C@]3(O)CCO[C@H]23)C1=O | 0
CCCCCCCCCC1=C(C)C(=O)[C@](C)(CN2c3ccccc3[C@]3(O)CCO[C@H]23)C1=O | 3.9
CC1=C(Cc2ccccc2)C(=O)[C@@](C)(CN2c3ccccc3[C@]3(O)CCO[C@H]23)C1=O | 0.9
CCCCC1=C(C)C(=O)[C@@](C)(CN2c3ccccc3[C@]3(OC(=O)c4ccccc4)CCO[C@H]23)C1=O | 2.6
CCCCCC(=O)O[C@@]12CCO[C@@H]1N(C[C@]1(C)C(=O)C(C)=C(CCCC)C1=O)c1ccccc12 | 2.6
CC1=C(C)C(=O)CC1=O | 0
O[C@@]12CCO[C@@H]1Nc1ccccc12 | 0
CCCCC1=C(C)C(=O)[C@@](C)(CN2c3ccc(Cl)cc3[C@]3(O)CCO[C@H]23)C1=O | 0.8
CCCCCCCCCCCCCCCCCCCCCC1=C(C)C(=O)[C@](C)(CN2c3ccccc3[C@]3(O)CCO[C@H]23)C1=O | 0
CCCCC1=C(C)C(=O)[C@@](C)(CN2c3ccccc3[C@@]3(O)CCO[C@@H]23)C1=O | 0
CCCCCCCC1=C(C)C(=O)[C@](C)(CN2c3ccccc3[C@]3(O)CCO[C@H]23)C1=O | 3.2
CCCCC1=C(C)C(=O)[C@@](C)(CN2c3ccc(Br)cc3[C@]3(O)CCO[C@H]23)C1=O | 2.8
CCCCC1=C(C)C(=O)[C@@](C)(Cn2cc(CCO)c3ccccc32)C1=O | 0.9
CCCCCCCCCCCC1=C(C)C(=O)[C@](C)(CN2c3ccccc3[C@]3(O)CCO[C@H]23)C1=O | 3.4
CCC1=C(C)C(=O)[C@](C)(CN2c3ccccc3[C@]3(O)CCO[C@H]23)C1=O | 0
CCCCC1=C(C)C(=O)[C@@](C)(CN2c3ccccc3[C@]3(O)CCO[C@H]23)C1=O | 1
CCCCC1=C(C)C(=O)[C@@](C)(CN2c3ccc(I)cc3[C@]3(O)CCO[C@H]23)C1=O | 2.8
CCCCCCCCCC(=O)O[C@@]12CCO[C@@H]1N(C[C@]1(C)C(=O)C(C)=C(CCCC)C1=O)c1ccccc12 | 0
CCCCC1=C(C)C(=O)[C@@](C)(CN2c3ccccc3[C@]3(OC(C)=O)CCO[C@H]23)C1=O | 1.2
